Reference: ChEMBL document CHEMBL4689842, “EUbOPEN Chemogenomics Library wave 1” (2021)
Where “and” joins values, the source holds several entries; their conditions need not be identical. Identical values can stand only once.

Tested on: HEK-293T
Assay: Multiplex assay against HEK293T;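 for Population Tubulin-Different-Phenotype (%): share of the cells with healthy nuclei that show this phenotype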
Format: toxicity, cell-based
Conditions: human
Summary of the method: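 Live cells were stained at seeding with Hoechst33342, BioTracker Green Microtubule Cytoskeleton Dye, MitoTracker Red and Annexin V Alexa Fluor 680. Following compound addition, they were imaged on a CQ1 microscope at 37°C and 5% CO2 and gated by CellPathfinder machine learning into Hoechst high-intensity objects or normal cells, with normal cells split into healthy, pyknosed or fragmented nuclei and pyknosed cells into mitotic or apoptotic. Tubulin, mitochondrial-mass and membrane-permeability phenotypes are per cents of healthy-nucleus cells.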

[1] = 12 h, 1 µM, compound concentration 1 uM, replicate 1
[2] = 12 h, 1 µM, compound concentration 1 uM, replicate 2
[3] = 12 h, 10 µM, compound concentration 10 uM, replicate 1
[4] = 12 h, 10 µM, compound concentration 10 uM, replicate 2
[5] = 24 h, 1 µM, compound concentration 1 uM, replicate 1
[6] = 24 h, 1 µM, compound concentration 1 uM, replicate 2
[7] = 24 h, 10 µM, compound concentration 10 uM, replicate 1
[8] = 24 h, 10 µM, compound concentration 10 uM, replicate 2
[9] = 48 h, 10 µM, compound concentration 10 uM, replicate 1
[10] = 48 h, 10 µM, compound concentration 10 uM, replicate 2
[11] = 48 h, 1 µM, compound concentration 1 uM, replicate 1
[12] = 48 h, 1 µM, compound concentration 1 uM, replicate 2

Cc1c(Nc2ccc(S(=O)(=O)N3CCN(C)CC3)cc2F)nc2ccc(-c3cnn(C4CC4)c3)cn2c1=O
Population Apoptotic (%) [1]: 19%
Population Fragmented Nuclei (%) [1]: 13%
Population Healthy Nuclei (%) [1]: 67%
Population Hoechst High Intensity Objects (%) [1]: 9%
Population Membrane Permeable-Phenotype (%) [1]: 4%
Population Mitochondria Different-Phenotype (%) [1]: 6%
Population Mitotic Cells (%) [1]: 80%
Population Normal (%) [1]: 90%
Population Pyknosed Nuclei (%) [1]: 18%
Population Tubulin-Different-Phenotype (%) [1]: 6%
Total Cell Count [1]: 755
Population Apoptotic (%) [2]: 10%
Population Fragmented Nuclei (%) [2]: 7%
Population Healthy Nuclei (%) [2]: 87%
Population Hoechst High Intensity Objects (%) [2]: 2%
Population Membrane Permeable-Phenotype (%) [2]: 2%
Population Mitochondria Different-Phenotype (%) [2]: 9%
Population Mitotic Cells (%) [2]: 89%
Population Normal (%) [2]: 97%
Population Pyknosed Nuclei (%) [2]: 4%
Population Tubulin-Different-Phenotype (%) [2]: 10%
Total Cell Count [2]: 1860
Population Apoptotic (%) [3]: 43% and 17%
Population Fragmented Nuclei (%) [3]: 44% and 17%
Population Healthy Nuclei (%) [3]: 37% and 61%
Population Hoechst High Intensity Objects (%) [3]: 45% and 18%
Population Membrane Permeable-Phenotype (%) [3]: 2% and 7%
Population Mitotic Cells (%) [3]: 56% and 82%
Population Normal (%) [3]: 54% and 81%
Population Pyknosed Nuclei (%) [3]: 18% and 20%
Population Tubulin-Different-Phenotype (%) [3]: 40% and 15%
Total Cell Count [3]: 1012 and 786
Population Apoptotic (%) [4]: 16% and 6%
Population Fragmented Nuclei (%) [4]: 14% and 9%
Population Healthy Nuclei (%) [4]: 32% and 84%
Population Hoechst High Intensity Objects (%) [4]: 22% and 9%
Population Membrane Permeable-Phenotype (%) [4]: 4% and 8%
Population Mitotic Cells (%) [4]: 83% and 93%
Population Normal (%) [4]: 77% and 90%
Population Tubulin-Different-Phenotype (%) [4]: 64% and 33%
Population Apoptotic (%) [5]: 15%
Population Fragmented Nuclei (%) [5]: 11%
Population Healthy Nuclei (%) [5]: 77%
Population Hoechst High Intensity Objects (%) [5]: 5%
Population Membrane Permeable-Phenotype (%) [5]: 8%
Population Mitochondria Different-Phenotype (%) [5]: 4%
Population Mitotic Cells (%) [5]: 84%
Population Normal (%) [5]: 94%
Population Pyknosed Nuclei (%) [5]: 10%
Population Tubulin-Different-Phenotype (%) [5]: 10%
Total Cell Count [5]: 923
Population Apoptotic (%) [6]: 1%
Population Fragmented Nuclei (%) [6]: 23%
Population Healthy Nuclei (%) [6]: 74%
Population Hoechst High Intensity Objects (%) [6]: 2%
Population Membrane Permeable-Phenotype (%) [6]: 7%
Population Mitochondria Different-Phenotype (%) [6]: 2%
Population Mitotic Cells (%) [6]: 98%
Population Normal (%) [6]: 97%
Population Pyknosed Nuclei (%) [6]: 1%
Population Tubulin-Different-Phenotype (%) [6]: 14%
Total Cell Count [6]: 3127
Population Apoptotic (%) [7]: 41%
Population Healthy Nuclei (%) [7]: 39% and 75%
Population Membrane Permeable-Phenotype (%) [7]: 8%
Population Mitotic Cells (%) [7]: 58% and 76%
Population Normal (%) [7]: 56% and 86%
Population Pyknosed Nuclei (%) [7]: 16% and 12%
Population Tubulin-Different-Phenotype (%) [7]: 51% and 32%
Total Cell Count [7]: 1052 and 818
Population Fragmented Nuclei (%) [8]: 11% and 14%
Population Healthy Nuclei (%) [8]: 42% and 80%
Population Mitotic Cells (%) [8]: 77% and 93%
Population Normal (%) [8]: 75% and 92%
Population Tubulin-Different-Phenotype (%) [8]: 64% and 49%
Population Apoptotic (%) [9]: 44%
Population Fragmented Nuclei (%) [9]: 37%
Population Healthy Nuclei (%) [9]: 47%
Population Hoechst High Intensity Objects (%) [9]: 40%
Population Membrane Permeable-Phenotype (%) [9]: 5%
Population Mitochondria Different-Phenotype (%) [9]: 35%
Population Mitotic Cells (%) [9]: 55%
Population Normal (%) [9]: 59%
Population Pyknosed Nuclei (%) [9]: 14%
Population Tubulin-Different-Phenotype (%) [9]: 58%
Total Cell Count [9]: 1023
Population Apoptotic (%) [10]: 26%
Population Fragmented Nuclei (%) [10]: 12%
Population Healthy Nuclei (%) [10]: 61%
Population Hoechst High Intensity Objects (%) [10]: 19%
Population Membrane Permeable-Phenotype (%) [10]: 12%
Population Mitotic Cells (%) [10]: 73%
Population Normal (%) [10]: 80%
Population Pyknosed Nuclei (%) [10]: 25%
Population Tubulin-Different-Phenotype (%) [10]: 69%
Total Cell Count [10]: 372

CC(C)[C@H](CO)Nc1nc(Nc2cccc(Cl)c2)c2ncn(C(C)C)c2n1 [PURVALANOLA]
Population Apoptotic (%) [1]: 48%
Population Fragmented Nuclei (%) [1]: 8%
Population Healthy Nuclei (%) [1]: 37%
Population Hoechst High Intensity Objects (%) [1]: 13%
Population Membrane Permeable-Phenotype (%) [1]: 5%
Population Mitochondria Different-Phenotype (%) [1]: 85%
Population Mitotic Cells (%) [1]: 51%
Population Normal (%) [1]: 86%
Population Pyknosed Nuclei (%) [1]: 54%
Population Tubulin-Different-Phenotype (%) [1]: 53%
Total Cell Count [1]: 256
Population Apoptotic (%) [2]: 19%
Population Fragmented Nuclei (%) [2]: 6%
Population Healthy Nuclei (%) [2]: 43%
Population Hoechst High Intensity Objects (%) [2]: 3%
Population Membrane Permeable-Phenotype (%) [2]: 7%
Population Mitochondria Different-Phenotype (%) [2]: 33%
Population Mitotic Cells (%) [2]: 80%
Population Normal (%) [2]: 96%
Population Pyknosed Nuclei (%) [2]: 50%
Population Tubulin-Different-Phenotype (%) [2]: 32%
Total Cell Count [2]: 201
Population Apoptotic (%) [3]: 73%
Population Fragmented Nuclei (%) [3]: 7%
Population Healthy Nuclei (%) [3]: 27%
Population Hoechst High Intensity Objects (%) [3]: 12%
Population Membrane Permeable-Phenotype (%) [3]: 2%
Population Mitochondria Different-Phenotype (%) [3]: 97%
Population Mitotic Cells (%) [3]: 26%
Population Normal (%) [3]: 87%
Population Pyknosed Nuclei (%) [3]: 64%
Population Tubulin-Different-Phenotype (%) [3]: 98%
Total Cell Count [3]: 324
Population Apoptotic (%) [4]: 53%
Population Fragmented Nuclei (%) [4]: 6%
Population Healthy Nuclei (%) [4]: 18%
Population Hoechst High Intensity Objects (%) [4]: 7%
Population Membrane Permeable-Phenotype (%) [4]: 5%
Population Mitochondria Different-Phenotype (%) [4]: 82%
Population Mitotic Cells (%) [4]: 46%
Population Normal (%) [4]: 92%
Population Pyknosed Nuclei (%) [4]: 75%
Population Tubulin-Different-Phenotype (%) [4]: 97%
Total Cell Count [4]: 198
Population Apoptotic (%) [5]: 42%
Population Fragmented Nuclei (%) [5]: 14%
Population Healthy Nuclei (%) [5]: 36%
Population Hoechst High Intensity Objects (%) [5]: 11%
Population Membrane Permeable-Phenotype (%) [5]: 4%
Population Mitochondria Different-Phenotype (%) [5]: 75%
Population Mitotic Cells (%) [5]: 57%
Population Normal (%) [5]: 88%
Population Pyknosed Nuclei (%) [5]: 49%
Population Tubulin-Different-Phenotype (%) [5]: 53%
Total Cell Count [5]: 295
Population Apoptotic (%) [6]: 14%
Population Fragmented Nuclei (%) [6]: 4%
Population Healthy Nuclei (%) [6]: 63%
Population Hoechst High Intensity Objects (%) [6]: 3%
Population Membrane Permeable-Phenotype (%) [6]: 3%
Population Mitochondria Different-Phenotype (%) [6]: 26%
Population Mitotic Cells (%) [6]: 85%
Population Normal (%) [6]: 96%
Population Pyknosed Nuclei (%) [6]: 31%
Population Tubulin-Different-Phenotype (%) [6]: 36%
Total Cell Count [6]: 244
Population Apoptotic (%) [7]: 75%
Population Fragmented Nuclei (%) [7]: 6%
Population Healthy Nuclei (%) [7]: 31%
Population Hoechst High Intensity Objects (%) [7]: 12%
Population Membrane Permeable-Phenotype (%) [7]: 2%
Population Mitochondria Different-Phenotype (%) [7]: 98%
Population Mitotic Cells (%) [7]: 24%
Population Normal (%) [7]: 87%
Population Pyknosed Nuclei (%) [7]: 61%
Population Tubulin-Different-Phenotype (%) [7]: 96%
Total Cell Count [7]: 375
Population Apoptotic (%) [8]: 69%
Population Fragmented Nuclei (%) [8]: 4%
Population Healthy Nuclei (%) [8]: 19%
Population Hoechst High Intensity Objects (%) [8]: 9%
Population Membrane Permeable-Phenotype (%) [8]: 5%
Population Mitochondria Different-Phenotype (%) [8]: 94%
Population Mitotic Cells (%) [8]: 30%
Population Normal (%) [8]: 90%
Population Pyknosed Nuclei (%) [8]: 75%
Population Tubulin-Different-Phenotype (%) [8]: 97%
Total Cell Count [8]: 200
Population Apoptotic (%) [11]: 49%
Population Fragmented Nuclei (%) [11]: 18%
Population Healthy Nuclei (%) [11]: 42%
Population Hoechst High Intensity Objects (%) [11]: 13%
Population Membrane Permeable-Phenotype (%) [11]: 3%
Population Mitochondria Different-Phenotype (%) [11]: 46%
Population Mitotic Cells (%) [11]: 50%
Population Normal (%) [11]: 86%
Population Pyknosed Nuclei (%) [11]: 40%
Population Tubulin-Different-Phenotype (%) [11]: 38%
Total Cell Count [11]: 347
Population Apoptotic (%) [12]: 13%
Population Fragmented Nuclei (%) [12]: 7%
Population Healthy Nuclei (%) [12]: 77%
Population Hoechst High Intensity Objects (%) [12]: 4%
Population Mitochondria Different-Phenotype (%) [12]: 12%
Population Mitotic Cells (%) [12]: 86%
Population Normal (%) [12]: 95%
Population Pyknosed Nuclei (%) [12]: 15%
Population Tubulin-Different-Phenotype (%) [12]: 26%
Total Cell Count [12]: 414
Population Apoptotic (%) [9]: 85%
Population Fragmented Nuclei (%) [9]: 8%
Population Healthy Nuclei (%) [9]: 50%
Population Hoechst High Intensity Objects (%) [9]: 12%
Population Mitochondria Different-Phenotype (%) [9]: 99%
Population Mitotic Cells (%) [9]: 14%
Population Normal (%) [9]: 87%
Population Pyknosed Nuclei (%) [9]: 41%
Population Tubulin-Different-Phenotype (%) [9]: 99%
Total Cell Count [9]: 366
Population Apoptotic (%) [10]: 89%
Population Fragmented Nuclei (%) [10]: 6%
Population Healthy Nuclei (%) [10]: 38%
Population Hoechst High Intensity Objects (%) [10]: 5%
Population Membrane Permeable-Phenotype (%) [10]: 2%
Population Mitochondria Different-Phenotype (%) [10]: 94%
Population Mitotic Cells (%) [10]: 10%
Population Normal (%) [10]: 94%
Population Pyknosed Nuclei (%) [10]: 55%
Population Tubulin-Different-Phenotype (%) [10]: 94%
Total Cell Count [10]: 190
